Data reported in ChEMBL document CHEMBL1799933, “Discovery of a selective allosteric M1 receptor modulator with suitable development properties based on a quinolizidinone carboxylic acid scaffold” (J Med Chem, 2011).
The source made the active and inactive calls. The rule behind the calls is not given here.

How the values were obtained:
[1] = biological target: T1, Muscarinic acetylcholine receptor M1 (Homo sapiens) (UniProt P11229); experiment: Agonist activity at human muscarinic M1 receptor expressed in CHONFAT cells assessed as enhancement of acetylcholine-induced calcium mobilization preincubated for 4 mins measured after 1 hr by FLIPR assay; format: functional, cell-based
T1 sequence (whole entry): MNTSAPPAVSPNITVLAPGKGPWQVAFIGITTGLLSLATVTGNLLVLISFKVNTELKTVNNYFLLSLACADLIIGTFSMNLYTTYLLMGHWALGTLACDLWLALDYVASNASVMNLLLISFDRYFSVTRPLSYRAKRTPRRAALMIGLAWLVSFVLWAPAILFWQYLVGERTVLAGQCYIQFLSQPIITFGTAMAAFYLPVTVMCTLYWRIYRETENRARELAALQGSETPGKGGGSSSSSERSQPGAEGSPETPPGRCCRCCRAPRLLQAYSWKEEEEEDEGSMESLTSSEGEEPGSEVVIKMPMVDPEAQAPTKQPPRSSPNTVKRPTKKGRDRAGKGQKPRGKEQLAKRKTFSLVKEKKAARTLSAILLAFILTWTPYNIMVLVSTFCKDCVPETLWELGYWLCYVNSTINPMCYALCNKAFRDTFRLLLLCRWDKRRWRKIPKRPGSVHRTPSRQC
Method in brief: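 CHO-NFAT cells expressing the named muscarinic receptor (human M1–M4; rhesus, dog or rat M1 in CHO-K1) were plated at 25,000 cells/well and grown overnight at 37 °C, 6% CO2. Cells were loaded with 1 μM Fluo-4AM for 1 h, washed, and preincubated 4 min with serially diluted compound (final DMSO 0.67%). They were then stimulated 4 min with an EC20 of ACh, and Ca2+ flux was read by FLIPR384.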

[2] = Plasma protein binding in rat serum by equilibrium dialysis method; format: ADME, cell-free; conditions: read-out: PPB (converted)
Method in brief: (§1)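 Protein binding measured by equilibrium dialysis against rat or human serum.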

[3] = Plasma protein binding in human serum by equilibrium dialysis method; format: ADME, cell-free; conditions: read-out: PPB (converted); method in brief: as §1
Canis familiaris = experiment: Metabolic stability in po dosed portal vein cannulated dog assessed as level of presystemic G1 glucuronidation by scintillation counting; format: ADME, organism-based, Canis lupus familiaris; conditions: in vivo
[4] = Passive permeability of the compound at 5 uM; format: ADME; conditions: not told
Plasma = experiment: Drug level in Sprague-Dawley rat plasma at 10 mg/kg, po; format: ADME, organism-based; set-up: dose 10 mg/kg, route oral; conditions: in vivo
Method in brief: (§2)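 Rats dosed orally at 10 mpk. Plasma, brain and CSF sampled at 2 h and concentrations determined by bioanalysis.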

Cerebrospinal fluid = experiment: Drug level in Sprague-Dawley rat cerebrospinal fluid at 10 mg/kg, po; format: ADME, organism-based; set-up: dose 10 mg/kg, route oral; conditions: in vivo, read-out: Drug uptake; method in brief: as §2
[5] = Ratio of drug level in cerebrospinal fluid to fraction unbound level in plasma of Sprague-Dawley rat at 10 mg/kg, po; format: ADME, organism-based; set-up: dose 10 mg/kg, route oral; conditions: in vivo
[6] = Lipophilicity, log P of the compound; format: physicochemical; conditions: octanol/water
Brain = experiment: Drug level Sprague-Dawley rat brain at 10 mg/kg, po; format: ADME, organism-based; set-up: dose 10 mg/kg, route oral; conditions: in vivo, read-out: Drug uptake; method in brief: as §2
[7] = Ratio of drug level in brain to plasma of Sprague-Dawley rat at 10 mg/kg, po; format: ADME, organism-based; set-up: dose 10 mg/kg, route oral; conditions: read-out: BPR; method in brief: as §2
Mus musculus [8] = experiment: Antiamnesic activity against scopolamine-induced dementia in ip dosed B6SJL mouse assessed as increase in freezing behavior at 7.4 uM plasma concentration; format: functional, organism-based
Mus musculus [9] = experiment: Antiamnesic activity against scopolamine-induced dementia in ip dosed B6SJL mouse assessed as increase in freezing behavior at 33 uM plasma concentration; format: functional, organism-based
[10] = Fraction unbound in human plasma; format: ADME, cell-free
[11] = Fraction unbound in rat plasma; format: ADME, cell-free
[12] = Oral bioavailability in rat at 3 mg/kg; format: ADME, organism-based; conditions: in vivo
Method in brief: (§3)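 Rats (n = 2) dosed orally at 3 mg/kg and IV at 1 mg/kg. Interanimal variability under 20% for all values.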

[13] = Half life in rat at 3 mg/kg, po and 1 mg/kg, iv; format: ADME, organism-based; conditions: in vivo; method in brief: as §3
[14] = Clearance in rat at 3 mg/kg, po and 1 mg/kg, iv; format: ADME, organism-based; conditions: in vivo; method in brief: as §3
[15] = Oral bioavailability in dog at 3 mg/kg; format: ADME, organism-based, Canis lupus familiaris; conditions: in vivo
Method in brief: (§4)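 Dog PK, n = 2 animals. Given orally at 3 mg/kg and intravenously at 1 mg/kg. Interanimal variability under 20% for all values.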

[16] = Half life in dog at 3 mg/kg, po and 1 mg/kg, iv; format: ADME, organism-based, Canis lupus familiaris; conditions: in vivo; method in brief: as §4
[17] = Clearance in dog at 3 mg/kg, po and 1 mg/kg, iv; format: ADME, organism-based, Canis lupus familiaris; conditions: in vivo; method in brief: as §4

| SMILES | IP [1] | fraction unbound [2] | fraction unbound [3] | other results |
| --- | --- | --- | --- | --- |
| Cc1cccc(C2(C#N)CCN(Cc3cc(C(=O)O)c(=O)n4ccccc34)CC2)n1 | 148 nM | 0.249 | 0.158 |  |
| N#CC1(c2ccccc2F)CCN(Cc2cc(C(=O)O)c(=O)n3ccccc23)CC1 | 81 nM | 0.102 | 0.055 |  |
| COc1ccccc1C1(C#N)CCN(Cc2cc(C(=O)O)c(=O)n3ccccc23)CC1 | 164 nM |  |  |  |
| N#CC1(c2ccc(F)cc2)CCN(Cc2cc(C(=O)O)c(=O)n3ccccc23)CC1 | 194 nM |  |  |  |
| N#CC1(c2cc(-c3ccccc3)ccn2)CCN(Cc2cc(C(=O)O)c(=O)n3ccccc23)CC1 | 659 nM |  |  |  |
| [3H]OC(=O)c1cc(CN2CCC(C#N)(c3ccccn3)CC2)c2ccccn2c1=O |  |  |  | Stability (Canis familiaris): 50% |
| COc1ccnc(C2(C#N)CCN(Cc3cc(C(=O)O)c(=O)n4ccccc34)CC2)c1 | 224 nM | 0.485 | 0.217 |  |
| CSc1cccc(C2(C#N)CCN(Cc3cc(C(=O)O)c(=O)n4ccccc34)CC2)n1 | 100 nM | 0.057 | 0.012 |  |
| Cc1ccc(C2(C#N)CCN(Cc3cc(C(=O)O)c(=O)n4ccccc34)CC2)nc1 | 204 nM | 0.348 | 0.175 |  |
| CCc1ccnc(C2(C#N)CCN(Cc3cc(C(=O)O)c(=O)n4ccccc34)CC2)c1 | 84 nM | 0.272 | 0.134 |  |
| N#CC1(c2cccnc2)CCN(Cc2cc(C(=O)O)c(=O)n3ccccc23)CC1 | 363 nM | 0.509 | 0.361 | Papp at 5 µM [4]: 39 ×10⁻⁶ cm/s; concentration (Plasma): 1720 nM; concentration (Cerebrospinal fluid): 40 nM; Ratio [5]: < 0.1; logP [6]: -0.4 |
| N#CC1(c2cc(F)ccn2)CCN(Cc2cc(C(=O)O)c(=O)n3ccccc23)CC1 | 244 nM |  |  |  |
| N#CC1CCN(Cc2cc(C(=O)O)c(=O)n3ccccc23)CC1 | 7650 nM |  |  |  |
| Cc1cccnc1C1(C#N)CCN(Cc2cc(C(=O)O)c(=O)n3ccccc23)CC1 | 1940 nM |  |  |  |
| Cc1ccccc1C1(C#N)CCN(Cc2cc(C(=O)O)c(=O)n3ccccc23)CC1 | 68 nM | 0.051 | 0.038 | Papp at 5 µM [4]: 24 ×10⁻⁶ cm/s; concentration (Plasma): 234 nM; concentration (Brain): 114 nM; concentration (Cerebrospinal fluid): 16 nM; Kp [7]: 0.48; Ratio [5]: 0.5 |
| N#Cc1ccc(N2CCN(Cc3cc(C(=O)O)c(=O)n4ccccc34)CC2)cc1 |  |  |  | Activity (Mus musculus [8]): Active |
| COc1ccc(Cn2cc(C(=O)O)c(=O)c3ccccc32)cc1 |  |  |  | Activity (Mus musculus [9]): Active |
| N#CC1(c2ccncc2)CCN(Cc2cc(C(=O)O)c(=O)n3ccccc23)CC1 | 938 nM |  |  |  |
| N#CC1(c2ccccc2)CCN(Cc2cc(C(=O)O)c(=O)n3ccccc23)CC1 | 151 nM | 0.135 | 0.101 | Papp at 5 µM [4]: 27 ×10⁻⁶ cm/s; concentration (Plasma): 321 nM; concentration (Brain): 127 nM; concentration (Cerebrospinal fluid): 8 nM; Kp [7]: 0.39; Ratio [5]: 0.25; fraction unbound [10]: 0.1; fraction unbound [11]: 0.1 |
| N#CC1(c2cc(C(F)(F)F)ccn2)CCN(Cc2cc(C(=O)O)c(=O)n3ccccc23)CC1 | 2720 nM |  |  |  |
| Cc1cccc(C2(C#N)CCN(Cc3cc(C(=O)O)c(=O)n4ccccc34)CC2)c1 | 88 nM | 0.059 | 0.048 |  |
| N#CC1(c2cccc(F)c2)CCN(Cc2cc(C(=O)O)c(=O)n3ccccc23)CC1 | 562 nM |  |  |  |
| N#CC1(c2cccc(Cl)n2)CCN(Cc2cc(C(=O)O)c(=O)n3ccccc23)CC1 | 133 nM | 0.218 | 0.071 |  |
| Cc1ccnc(C2(C#N)CCN(Cc3cc(C(=O)O)c(=O)n4ccccc34)CC2)c1 | 44 nM | 0.467 | 0.235 | Papp at 5 µM [4]: 27 ×10⁻⁶ cm/s; concentration (Plasma): 3070 nM; concentration (Brain): 233 nM; concentration (Cerebrospinal fluid): 180 nM; Kp [7]: 0.07; Ratio [5]: 0.25; bioavailability [12]: 24%; half-life [13]: 1.9 h; clearance [14]: 17.7 mL/min/kg; bioavailability [15]: 47%; half-life [16]: 3.9 h; clearance [17]: 10.1 mL/min/kg |
| O=C(O)c1cc(CN2CCC(c3ccccc3)CC2)c2ccccn2c1=O | 1340 nM |  |  |  |
